In brackets after ≈: the same amount, converted by molar mass.
Legend:
[1] = test system: Candida albicans; assay: Antifungal activity against Candida albicans after 24 hrs by twofold broth dilution method; assay type: functional
Outline: (§1)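 MIC by NCCLS-recommended twofold broth microdilution, run in triplicate. Strains: B. subtilis ATCC6633, E. coli DH52, M. luteus ATCC4698, P. vulgaris ATCC6896, S. dysenteriae, S. aureus ATCC25923, MRSA N315, C. albicans ATCC76615, C. mycoderma. References were chloromycin, norfloxacin and berberine for bacteria, and fluconazole for fungi.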

[2] = test system: Shigella dysenteriae; assay: Antibacterial activity against Shigella dysenteriae after 24 hrs by twofold broth dilution method; assay type: functional; outline: as §1
[3] = test system: Proteus vulgaris; assay: Antibacterial activity against Proteus vulgaris after 24 hrs by twofold broth dilution method; assay type: functional; outline: as §1
[4] = test system: Candida; assay: Antifungal activity against Candida mycoderma after 24 hrs by twofold broth dilution method; assay type: functional; outline: as §1
[5] = test system: Staphylococcus aureus; assay: Antibacterial activity against Staphylococcus aureus ATCC 25923 after 24 hrs by twofold broth dilution method; assay type: functional; conditions: ATCC 25923, 24 h; outline: as §1
[6] = test system: Micrococcus luteus; assay: Antibacterial activity against Micrococcus luteus ATCC 4698 after 24 hrs by twofold broth dilution method; assay type: functional; conditions: ATCC 4698, 24 h; outline: as §1
[7] = test system: Staphylococcus aureus; assay: Antibacterial activity against methicillin-resistant Staphylococcus aureus N315 after 24 hrs by twofold broth dilution method; assay type: functional; conditions: N315, 24 h; outline: as §1
[8] = test system: Escherichia coli; assay: Antibacterial activity against Escherichia coli DH52 after 24 hrs by twofold broth dilution method; assay type: functional; conditions: DH52, 24 h; outline: as §1
[9] = test system: Bacillus subtilis; assay: Antibacterial activity against Bacillus subtilis after 24 hrs by twofold broth dilution method; assay type: functional; outline: as §1
[10] = test system: Pseudomonas aeruginosa; assay: Antibacterial activity against Pseudomonas aeruginosa after 24 hrs by twofold broth dilution method; assay type: functional
Outline: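 Twofold broth dilution in 96-well microplates following NCCLS guidance; MIC read as the endpoint; tests run in triplicate.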

[11] = Octanol-water partition coefficient, log P of the compound after 24 hrs by UV-Vis spectrophotometry; assay type: physicochemical
[12] = Solubility of the compound in phosphate buffer at pH 7.5 after 20 hrs by UV spectrophotometry; assay type: physicochemical
Outline: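 Phosphate buffer pH 7.5 added to solid; suspension sonicated 10 min, then shaken at room temperature for 20 h and centrifuged. Supernatant concentration read by UV absorbance against a regression calibration curve (278 and 340 nm).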

[13] = Stability of the compound at pH 6.5 to 8.5 after 30 mins by UV spectrophotometry; assay type: physicochemical; conditions: buffer, pH 6.5, 0.5 h
Outline: (§2)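 Stability followed by UV spectrometry across pH 6.5–8.5 and temperatures 30–80 °C.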

[14] = Stability of the compound at 30 to 80 degC after 30 mins by UV spectrophotometry; assay type: physicochemical; conditions: 0.5 h; outline: as §2

| SMILES | MIC [1] [µg/mL] | MIC [2] [µg/mL] | MIC [3] [µg/mL] | MIC [4] [µg/mL] | MIC [5] [µg/mL] | MIC [6] [µg/mL] | MIC [7] [µg/mL] | MIC [8] [µg/mL] | MIC [9] [µg/mL] | MIC [10] [µg/mL] | logP at 24 h [11] | solubility at 20 h [12] [µg/mL] | Stability [13] | Stability [14] |
| --- | --- | --- | --- | --- | --- | --- | --- | --- | --- | --- | --- | --- | --- | --- |
| O=[N+]([O-])c1cncn1CCN(CCBr)Cc1ccc(Cl)c(Cl)c1 | 16 (≈ 37.9 µM) | 8 (≈ 19 µM) | 32 (≈ 75.8 µM) | 128 (≈ 303 µM) | 32 (≈ 75.8 µM) | 128 (≈ 303 µM) | 32 (≈ 75.8 µM) | 16 (≈ 37.9 µM) | 32 (≈ 75.8 µM) | 16 (≈ 37.9 µM) | – | – | – | – |
| O=[N+]([O-])c1cncn1CCN(CCBr)Cc1ccccc1Cl | 8 (≈ 20.6 µM) | 16 (≈ 41.3 µM) | 16 (≈ 41.3 µM) | 32 (≈ 82.5 µM) | 8 (≈ 20.6 µM) | 64 (≈ 165 µM) | 16 (≈ 41.3 µM) | 8 (≈ 20.6 µM) | 8 (≈ 20.6 µM) | 16 (≈ 41.3 µM) | – | – | – | – |
| O=[N+]([O-])c1cncn1CCN(CCBr)Cc1cccc(Cl)c1 | 64 (≈ 165 µM) | 256 (≈ 660 µM) | 256 (≈ 660 µM) | 64 (≈ 165 µM) | 16 (≈ 41.3 µM) | 64 (≈ 165 µM) | 64 (≈ 165 µM) | 64 (≈ 165 µM) | 64 (≈ 165 µM) | 32 (≈ 82.5 µM) | – | – | – | – |
| O=[N+]([O-])c1cncn1CCN(CCBr)Cc1ccc(Cl)cc1 | 64 (≈ 165 µM) | 256 (≈ 660 µM) | 256 (≈ 660 µM) | 128 (≈ 330 µM) | 64 (≈ 165 µM) | 128 (≈ 330 µM) | 128 (≈ 330 µM) | 128 (≈ 330 µM) | 64 (≈ 165 µM) | 64 (≈ 165 µM) | – | – | – | – |
| COc1ccc2cc3[n+](cc2c1OCCN(CCn1cnc([N+](=O)[O-])c1)Cc1ccc(Cl)cc1)CCc1cc2c(cc1-3)OCO2.[Cl-] | 64 | 128 | 64 | 16 | 32 | 32 | 64 | 64 | 64 | 64 | 0.48 | 64.8 | Stable | Stable |
| COc1ccc2cc3[n+](cc2c1OCCN(CCn1cncc1[N+](=O)[O-])Cc1ccc(Cl)c(Cl)c1)CCc1cc2c(cc1-3)OCO2.[Cl-] | 8 | 2 | 16 | 64 | 8 | 32 | 16 | 8 | 16 | 8 | 0.55 | 80.8 | Stable | Stable |
| COc1ccc2cc3[n+](cc2c1OCCN(CCn1cncc1[N+](=O)[O-])Cc1cccc(Cl)c1)CCc1cc2c(cc1-3)OCO2.[Cl-] | 32 | 256 | 64 | 32 | 4 | 32 | 16 | 32 | 32 | 16 | 0.54 | 71.3 | Stable | Stable |
| COc1ccc2cc3[n+](cc2c1OCCN(CCn1cncc1[N+](=O)[O-])Cc1ccc(Cl)cc1)CCc1cc2c(cc1-3)OCO2.[Cl-] | 32 | 32 | 32 | 64 | 16 | 64 | 32 | 32 | 128 | 16 | 0.53 | 68.1 | Stable | Stable |
| Cc1ncc([N+](=O)[O-])n1CCN(CCBr)Cc1ccc(F)cc1F | 128 (≈ 317 µM) | 32 (≈ 79.4 µM) | 128 (≈ 317 µM) | 128 (≈ 317 µM) | 64 (≈ 159 µM) | 128 (≈ 317 µM) | 16 (≈ 39.7 µM) | 32 (≈ 79.4 µM) | 256 (≈ 635 µM) | 64 (≈ 159 µM) | – | – | – | – |
| O=[N+]([O-])c1cn(CCN(CCBr)Cc2ccc(F)cc2F)cn1 | 32 (≈ 82.2 µM) | 16 (≈ 41.1 µM) | 32 (≈ 82.2 µM) | 8 (≈ 20.6 µM) | 32 (≈ 82.2 µM) | 16 (≈ 41.1 µM) | 64 (≈ 164 µM) | 32 (≈ 82.2 µM) | 64 (≈ 164 µM) | 16 (≈ 41.1 µM) | – | – | – | – |
| O=[N+]([O-])c1cn(CCN(CCBr)Cc2ccc(Cl)c(Cl)c2)cn1 | 32 (≈ 75.8 µM) | 16 (≈ 37.9 µM) | 64 (≈ 152 µM) | 64 (≈ 152 µM) | 32 (≈ 75.8 µM) | 64 (≈ 152 µM) | 64 (≈ 152 µM) | 32 (≈ 75.8 µM) | 32 (≈ 75.8 µM) | 32 (≈ 75.8 µM) | – | – | – | – |
| O=[N+]([O-])c1cn(CCN(CCBr)Cc2ccccc2Cl)cn1 | 16 (≈ 41.3 µM) | 32 (≈ 82.5 µM) | 64 (≈ 165 µM) | 128 (≈ 330 µM) | 16 (≈ 41.3 µM) | 64 (≈ 165 µM) | 64 (≈ 165 µM) | 32 (≈ 82.5 µM) | 32 (≈ 82.5 µM) | 32 (≈ 82.5 µM) | – | – | – | – |
| O=[N+]([O-])c1cn(CCN(CCBr)Cc2cccc(Cl)c2)cn1 | 128 (≈ 330 µM) | 256 (≈ 660 µM) | 512 (≈ 1320 µM) | 128 (≈ 330 µM) | 64 (≈ 165 µM) | 64 (≈ 165 µM) | 128 (≈ 330 µM) | 128 (≈ 330 µM) | 64 (≈ 165 µM) | 64 (≈ 165 µM) | – | – | – | – |
| O=[N+]([O-])c1cn(CCN(CCBr)Cc2ccc(Cl)cc2)cn1 | 64 (≈ 165 µM) | 128 (≈ 330 µM) | 128 (≈ 330 µM) | 128 (≈ 330 µM) | 64 (≈ 165 µM) | 128 (≈ 330 µM) | 128 (≈ 330 µM) | 128 (≈ 330 µM) | 64 (≈ 165 µM) | 256 (≈ 660 µM) | – | – | – | – |
| O=[N+]([O-])c1cncn1CCN(CCBr)Cc1ccc(F)cc1F | 16 (≈ 41.1 µM) | 8 (≈ 20.6 µM) | 16 (≈ 41.1 µM) | 4 (≈ 10.3 µM) | 32 (≈ 82.2 µM) | 16 (≈ 41.1 µM) | 32 (≈ 82.2 µM) | 32 (≈ 82.2 µM) | 64 (≈ 164 µM) | 8 (≈ 20.6 µM) | – | – | – | – |
| COc1ccc2cc3[n+](cc2c1OC)CCc1cc2c(cc1-3)OCO2.[Cl-] [BERBERINE CHLORIDE] | > 512 | 256 | 128 | 128 | 512 | > 512 | 128 | > 512 | > 512 | 256 | – | – | – | – |
| NC1CCN(c2c(F)cc3c(=O)c(C(=O)O)cn(C4CC4)c3c2Cl)C1 (configuration not stated) [CLINAFLOXACIN] | – | – | – | – | – | – | – | – | – | 16 (≈ 43.7 µM) | – | – | – | – |
| OC(Cn1cncn1)(Cn1cncn1)c1ccc(F)cc1F [FLUCONAZOLE] | 1 (≈ 3.27 µM) | – | – | 4 (≈ 13.1 µM) | – | – | – | – | – | – | – | – | – | – |
| CCn1cc(C(=O)O)c(=O)c2cc(F)c(N3CCNCC3)cc21 [NORFLOXACIN] | – | 4 (≈ 12.5 µM) | 8 (≈ 25.1 µM) | – | 0.5 (≈ 1.57 µM) | 2 (≈ 6.26 µM) | 8 (≈ 25.1 µM) | 16 (≈ 50.1 µM) | 1 (≈ 3.13 µM) | 16 (≈ 50.1 µM) | – | – | – | – |

— ChEMBL document CHEMBL2401717, “Synthesis and bioactive evaluation of novel hybrids of metronidazole and berberine as new type of antimicrobial agents and their transportation behavior by human serum albumin” (Bioorg Med Chem, 2013)
